Experimental data from ChEMBL document CHEMBL1128440 (J Med Chem, 1995).

Columns and labels:
[1] = species: Rattus norvegicus; test: Tissue biodistribution into estrogen-primed immature female rat blood at 1 hr time interval; assay type: ADME, organism-based; settings: in vivo
Summary of the method: (§1)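 Immature female Sprague-Dawley rats (25 days old, ≈50 g, five per time point) primed with estradiol, 5 μg sc daily for 2 days in 50% ethanol/sunflower seed oil, used 24 h after the last injection. The 18F-labeled ligand was given iv by tail vein in 10% ethanol/saline. Decapitated at 1 or 3 h; blood and organs weighed and gamma-counted. Reported as %ID/g ± SD, n = 5.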

[2] = species: Rattus norvegicus; test: Tissue biodistribution into estrogen-primed immature female rat liver at 3 hr time interval; assay type: ADME, organism-based; settings: in vivo; summary of the method: as §1
[3] = species: Rattus norvegicus; test: Tissue biodistribution into estrogen-primed immature female rat uterus/muscle at 3 hr time interval; assay type: ADME, organism-based; settings: in vivo
[4] = species: Rattus norvegicus; test: Tissue biodistribution into estrogen-primed immature female rat lung at 3 hr time interval; assay type: ADME, organism-based; settings: in vivo; summary of the method: as §1
[5] = species: Rattus norvegicus; test: Tissue biodistribution into estrogen-primed immature female rat uterus at 1 hr low time interval; assay type: ADME, organism-based; settings: in vivo; summary of the method: as §1
[6] = species: Rattus norvegicus; test: Tissue biodistribution into estrogen-primed immature female rat liver at 1 hr time interval; assay type: ADME, organism-based; settings: in vivo; summary of the method: as §1
[7] = species: Rattus norvegicus; test: Tissue biodistribution into estrogen-primed immature female rat bone at 1 hr low time interval; assay type: ADME, organism-based, Bone element; settings: in vivo; summary of the method: as §1
[8] = species: Rattus norvegicus; test: Tissue biodistribution into estrogen-primed immature female rat brain at 1 hr low time interval; assay type: ADME, organism-based; settings: in vivo; summary of the method: as §1
[9] = species: Rattus norvegicus; test: Tissue biodistribution into estrogen-primed immature female rat lung at 1 hr blocked time interval; assay type: ADME, organism-based; settings: in vivo; summary of the method: as §1
[10] = species: Rattus norvegicus; test: Tissue biodistribution into estrogen-primed immature female rat bone at 1 hr blocked time interval; assay type: ADME, organism-based, Bone element; settings: in vivo; summary of the method: as §1
[11] = species: Rattus norvegicus; test: Tissue biodistribution into estrogen-primed immature female rat bone at 3 hr time interval; assay type: ADME, organism-based, Bone element; settings: in vivo; summary of the method: as §1
[12] = species: Rattus norvegicus; test: Tissue biodistribution into estrogen-primed immature female rat kidney at 1 hr low time interval; assay type: ADME, organism-based; settings: in vivo; summary of the method: as §1
[13] = species: Rattus norvegicus; test: Tissue biodistribution into estrogen-primed immature female rat brain at 1 hr time interval; assay type: ADME, organism-based; settings: in vivo; summary of the method: as §1
[14] = species: Rattus norvegicus; test: Tissue biodistribution into estrogen-primed immature female rat uterus/blood at 1 hr low time interval; assay type: ADME, organism-based; settings: in vivo; summary of the method: as §1
[15] = species: Rattus norvegicus; test: Tissue biodistribution into estrogen-primed immature female rat lung at 1 hr low time interval; assay type: ADME, organism-based; settings: in vivo; summary of the method: as §1
[16] = species: Rattus norvegicus; test: Tissue biodistribution into estrogen-primed immature female rat uterus at 3 hr time interval; assay type: ADME, organism-based; settings: in vivo; summary of the method: as §1
[17] = species: Rattus norvegicus; test: Tissue biodistribution into estrogen-primed immature female rat muscle at 1 hr low time interval; assay type: ADME, organism-based; settings: in vivo; summary of the method: as §1
[18] = species: Rattus norvegicus; test: Tissue biodistribution into estrogen-primed immature female rat brain at 3 hr time interval; assay type: ADME, organism-based; settings: in vivo; summary of the method: as §1
[19] = species: Rattus norvegicus; test: Tissue biodistribution into estrogen-primed immature female rat uterus/blood at 1 hr blocked time interval; assay type: ADME, organism-based; settings: in vivo; summary of the method: as §1
[20] = species: Rattus norvegicus; test: Tissue biodistribution into estrogen-primed immature female rat bone at 1 hr time interval; assay type: ADME, organism-based, Bone element; settings: in vivo; summary of the method: as §1
[21] = Partition coefficient (logP); assay type: physicochemical; settings: octanol/water
Summary of the method: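 log P(o/w) (octanol/water) estimated by a reversed-phase HPLC method.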

[22] = species: Rattus norvegicus; test: Tissue biodistribution into estrogen-primed immature female rat blood at 1 hr blocked time interval; assay type: ADME, organism-based; settings: in vivo; summary of the method: as §1
[23] = species: Rattus norvegicus; test: Tissue biodistribution into estrogen-primed immature female rat brain at 1 hr blocked time interval; assay type: ADME, organism-based; settings: in vivo; summary of the method: as §1
[24] = species: Rattus norvegicus; test: Tissue biodistribution into estrogen-primed immature female rat uterus/blood at 3 hr time interval; assay type: ADME, organism-based; settings: in vivo; summary of the method: as §1

Structure (SMILES): C[C@]12CCC3C(CCC4=CC(=O)CC[C@@H]43)C1C[C@H]1OC(c3ccco3)O[C@]12C(=O)CF (stereo not given in full)
- Injected dose/g [1]: 0.38%
- Injected dose/g [2]: 1.65%
- ratio [3]: 32.2
- Injected dose/g [4]: 0.31%
- Injected dose/g [5]: 5.18%
- Injected dose/g [6]: 2.4%
- Injected dose/g [7]: 0.99%
- Injected dose/g [8]: 0.4%
- Injected dose/g [9]: 1.16%
- Injected dose/g [10]: 1.29%
- Injected dose/g [11]: 1.3%
- Injected dose/g [12]: 1.14%
- Injected dose/g [13]: 0.57%
- Injected dose/g [14]: 14.95%
- Injected dose/g [15]: 1.51%
- Injected dose/g [16]: 7.83%
- Injected dose/g [17]: 0.41%
- Injected dose/g [18]: 0.18%
- uterus/blood ratio [19]: 3.68
- Injected dose/g [20]: 1.11%
- logP [21]: 4.11
- logP ([21]; read-out: logP): 3.87
- Injected dose/g [22]: 0.46%
- Injected dose/g [23]: 0.49%
- uterus/blood ratio [24]: 48
